ChEMBL document CHEMBL1177691, “Antineoplastic agents 582. Part 1: Isolation and structure of a cyclobutane-type sesquiterpene cancer cell growth inhibitor from Coprinus cinereus (Coprinaceae)” (2010)
≈ marks a conversion by molar mass, not a printed value. Calls of active or inactive are those of the source. No cut-off for these calls is given here.

Assays:
Escherichia coli = experiment: Antimicrobial activity against Escherichia coli ATCC 25922 at 64 ug/ml by broth microdilution assay; format: functional, organism-based
In short: (§1)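 Broth microdilution susceptibility testing following NCCLS approved standards: M27-A (yeast method) and M7-A4. Each compound was tested at a single concentration of 64 μg/ml for growth inhibition of the listed strains: S. maltophilia ATCC 13637, M. luteus Presque Isle 456, S. aureus ATCC 29213, E. coli ATCC 25922, E. cloacae ATCC 13047, E. faecalis ATCC 29212, C. albicans ATCC 90028 and C. neoformans ATCC 90112.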

Cryptococcus neoformans = experiment: Antimicrobial activity against Cryptococcus neoformans ATCC 90112 at 64 ug/ml by broth microdilution assay; format: functional, organism-based; in short: as §1
P388 = experiment: Antitumor activity against mouse P388 cells after 48 hrs by Sulforhodamine B; format: functional; settings: P388, 48 h, read-out: ED50 (the source's name)
Staphylococcus aureus = experiment: Antimicrobial activity against Staphylococcus aureus ATCC 29213 at 64 ug/ml by broth microdilution assay; format: functional, organism-based; in short: as §1
[1] = tested on: Stenotrophomonas maltophilia; experiment: Antimicrobial activity against Stenotrophomonas maltophilia ATCC 13637 at 64 ug/ml by broth microdilution assay; format: functional, organism-based; in short: as §1
Micrococcus luteus = experiment: Antimicrobial activity against Micrococcus luteus Presque Isle 456 at 64 ug/ml by broth microdilution assay; format: functional, organism-based; in short: as §1
Candida albicans = experiment: Antimicrobial activity against Candida albicans ATCC 90028 at 64 ug/ml by broth microdilution assay; format: functional, organism-based; in short: as §1
Enterobacter cloacae = experiment: Antimicrobial activity against Enterobacter cloacae ATCC 13047 at 64 ug/ml by broth microdilution assay; format: functional, organism-based; in short: as §1
Enterococcus faecalis = experiment: Antimicrobial activity against Enterococcus faecalis ATCC 29212 at 64 ug/ml by broth microdilution assay; format: functional, organism-based; in short: as §1

| EC50 (P388) [µg/mL] | SMILES | Activity (Escherichia coli) | Activity (Cryptococcus neoformans) | Activity (Staphylococcus aureus) | Activity [1] | Activity (Micrococcus luteus) | Activity (Candida albicans) | Activity (Enterobacter cloacae) | Activity (Enterococcus faecalis) |
| --- | --- | --- | --- | --- | --- | --- | --- | --- | --- |
| 5.3 (≈ 21 µM) | C/C(C=O)=C1/CC[C@@]1(C)[C@@H]1C[C@](C)(CO)C[C@H]1O | inactive | inactive | inactive | inactive | inactive | inactive | inactive | inactive |
|  | CC1(C)C[C@H]2[C@H](O)C(CO)=C3[C@H](O)C[C@]3(C)[C@H]2C1 | inactive | inactive | inactive | inactive | inactive | inactive | inactive | inactive |
|  | C=C1[C@H](O)[C@H]2C[C@](C)(CO)CC2=C(C)C12CC2 | inactive | inactive | inactive | inactive | inactive | inactive | inactive | inactive |
